Compound activity as filed in PubChem BioAssay.
Compounds with a hit are over-represented: about 3.5% of the library has one in this group of screens.
MrgX1 antag = antagonists of human MrgX1 receptor, primary screen, HEK293 cells, Fluo-4 calcium flux | Mas-related G-protein coupled receptor member X1 (Homo sapiens), Q96LB2 | BAM8-22 antagonism; hits give low values | B-score at 10 µM | 1.3% of 310,000 active | AID 588676, 2011;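 active = calcium-response B-score plate-corrected more than 3 library SD below zero, starting fluorescence within 5 deviations, no agonist response on first addition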;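 also: peak minus trough fluorescence over baseline after final BAM8-22 challenge near maximal dose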
Target sequence (Q96LB2 whole entry, looked up): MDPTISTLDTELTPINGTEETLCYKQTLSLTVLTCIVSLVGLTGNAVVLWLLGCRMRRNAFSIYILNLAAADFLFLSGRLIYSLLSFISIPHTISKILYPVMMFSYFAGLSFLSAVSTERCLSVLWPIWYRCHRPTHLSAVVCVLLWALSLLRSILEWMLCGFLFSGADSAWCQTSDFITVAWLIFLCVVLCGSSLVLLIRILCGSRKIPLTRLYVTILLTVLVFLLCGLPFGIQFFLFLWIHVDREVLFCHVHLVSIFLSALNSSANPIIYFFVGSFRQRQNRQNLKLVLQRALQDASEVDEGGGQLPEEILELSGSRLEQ
RGS4 pot = RGS4 potentiators or activators, primary screen, cell-based, HEK293 M3R inducible RGS4, calcium flux. AID 463111, 2010. carbachol calcium flux Fluo4; hits give low values. 0.92% of 310,000 active. B-score at 10 µM;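 active = B-score of the integrated calcium signal more than 4 SD below the library mean, with starting fluorescence not abnormally high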;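 also: negative B-score means reduced calcium response which marks RGS4 activation or potentiation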
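Material: M3R-expressing HEK293 line, RGS4 induced by doxycycline | Schedule: Overnight RGS4 induction, 30 min dye load 37 °C, 20 min compound RT | Measured by: Fluo4 fluorescence kinetic imaging of calcium | Read-out: Integrated calcium ratio converted to B score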
RGS4 inh = RGS4 inhibitors, primary screen, cell-based, HEK293 M3R inducible RGS4, calcium flux | Regulator of G-protein signaling 4 (Homo sapiens), P49798 | Fluo-4 calcium flux; hits give high values; triggered by carbachol at its EC20 | B-score at 10 µM | 0.45% of 310,000 active;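 active = B-score, a plate-corrected calcium signal, over three deviations above library mean, with baseline fluorescence within five deviations of library mean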;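 also: RGS4 expression induced by doxycycline in cells with stable M3 receptor; B-score is computed from the integrated fluorescence ratio over baseline after carbachol; higher B-score means a larger calcium signal and so more RGS4 inhibition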
Target sequence (P49798 whole entry, looked up): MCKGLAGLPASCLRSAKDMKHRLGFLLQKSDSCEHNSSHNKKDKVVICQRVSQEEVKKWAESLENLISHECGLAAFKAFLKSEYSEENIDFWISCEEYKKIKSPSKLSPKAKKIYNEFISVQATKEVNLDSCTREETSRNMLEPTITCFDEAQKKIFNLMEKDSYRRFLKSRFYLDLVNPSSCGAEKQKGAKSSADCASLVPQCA
MrgX1 allo act = positive allosteric modulators of MrgX1, primary screen, HEK293 cells, Fluo-4 calcium flux; 0.63% of 310,000 active; Mas-related G-protein coupled receptor member X1 (Homo sapiens), Q96LB2; AID 588675, 2011; FDSS; hits give high values; B-score at 10 µM;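 active = plate-corrected calcium response at least 3 library SD above typical, normal starting fluorescence, not activating the receptor alone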;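 also: compound read alongside a low EC10 to EC30 dose of BAM8-22 agonist; peak minus trough fluorescence over baseline measured at the second addition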
MrgX1 ag = agonists of human MrgX1 receptor, primary screen, HEK293 cells, Fluo-4 calcium flux; Mas-related G-protein coupled receptor member X1 (Homo sapiens), Q96LB2; Fluo-4 calcium fluorescence, agonist mode; hits give high values; B-score at 10 µM; 0.44% of 310,000 active; AID 588627, 2011;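 active = calcium response B-score plate-corrected fluorescence ratio at least 3 library SD, with starting fluorescence B-score inside 5 SD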
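Material: MrgX1-expressing HEK293 cells / Dosing: compound as first of three additions / Incubation: overnight seeding, then 1 h dark dye loading / Signal: Fluo-4 NW calcium fluorescence / Evaluation: B-scored fluorescence response ratio / Benchmarks: positive and negative control wells on each plate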
RGS4 act valid = reduced carbachol calcium response, RGS4-induced M3R cells, confirmation, RGS4 activator project, cell-based, HEK293 M3R/RGS4 inducible, calcium flux, duplicate | shares compounds with RGS4 pot | carbachol calcium flux Fluo4 | inhibition, % at 10 µM | 89% of 1,100 active;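 active = inhibition above 3 SD of the buffer control wells, cut at about 41% in these data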;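 also: signal is the integrated peak-minus-minimum Fluo4 fluorescence over baseline ratio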
M3R Ca counter = counter-screen for RGS4 activators: effect in non-induced cells | shares compounds with RGS4 pot | HEK293 M3R non-induced RGS4, Fluo4 calcium flux; after carbachol challenge at its EC90 | inhibition, % at 10 µM | 82% of 1,100 active;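 active = inhibition exceeding 3 SD of buffer-only control wells, cut at about 26% in these data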;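 also: percent drop in integrated peak-minus-baseline over baseline Fluo4 ratio after carbachol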
Starred values were filed as active, the others as inactive; i = inactive; . = no result given.

SMILES	MrgX1 antag	RGS4 pot	RGS4 inh	MrgX1 allo act	MrgX1 ag	RGS4 act valid	M3R Ca counter
CN1CCN(c2nc(-c3cccs3)cc(C(F)(F)F)n2)CC1	i	-8.7*	i	i	i	92.0*	37.8*
Cc1cccc(N2CCN(C(=O)c3ccc(Cl)c(NC4=NC5CS(=O)(=O)CC5S4)c3)CC2C)c1 (stereo unspecified)	i	-8.53*	i	i	i	0.0	0.0
N/C(=N\OC(=O)CCC1CCCC1)c1cccc([N+](=O)[O-])c1	i	i	i	i	i	.	.
O=C(Nc1ccc2c(c1)CCCN2C(=O)c1ccccc1)c1ccccc1	i	-9.03*	i	i	i	62.0*	0.0
Cc1nn(-c2ccccc2)c(Oc2ccccc2)c1C=O	i	i	i	i	i	.	.
CC(=O)c1ccc(NC(=O)C2CCN(S(=O)(=O)c3ccc4c(c3)N(C(C)=O)CCO4)CC2)cc1	i	i	i	i	i	.	.
CSCCC(NS(=O)(=O)c1ccc2c(c1)c(=O)n(C)c(=O)n2C)C(=O)NC1CCN(Cc2ccccc2)CC1 (stereo unspecified)	i	i	i	i	i	.	.
CC(=O)c1c(C)[nH]c(C(=O)Nc2nc(-c3ccc(Cl)cc3)cs2)c1C	i	-8.24*	i	i	i	94.0*	91.8*
FC(F)(F)c1cccc(Cc2noc(CN3C[C@@H]4CCC[C@H]3C4)n2)c1	i	i	i	i	i	.	.
CCOC(=O)c1ccc(Nc2cc(C)nc(C)c2C(=O)OCC)cc1	i	-8.42*	i	i	i	57.5*	83.8*
C/C=C1\COC(C(=O)NCc2ccccc2)(C(F)(F)F)C=C1C=C(C)C (stereo unspecified)	i	-7.82*	i	i	i	91.5*	92.8*
CN1CCC(C2(O)c3ccccc3CSc3sccc32)CC1 (stereo unspecified)	i	.	.	i	i	.	.
CC(C)Cn1c2c(c(O)c(C(=O)Nc3nccs3)c1=O)CCCC2	i	-7.69*	i	i	i	74.5*	40.8*
COc1ccc(C(=O)Nc2cccc(-c3nnc(-c4ccco4)o3)c2)cc1	i	-9.6*	i	i	i	87.5*	48.3*
COc1ccccc1C(CNC(=O)c1cccc(NS(=O)(=O)c2ccc(C)c(F)c2)c1)N(C)C (stereo unspecified)	i	-8.36*	i	i	i	77.0*	54.8*
Cc1ccc(NC(=O)COCC(=O)Nc2ccc(F)cc2)cc1	i	i	i	i	i	.	.
COc1ccc(CCC(=O)Nc2ccc3c(c2)OCO3)cc1OC	i	i	i	i	i	.	.
CCC(=O)N1CCc2cc(S(=O)(=O)NCCC(=O)N3CCN(c4cccc(C)c4)C(C)C3)ccc21 (stereo unspecified)	i	-8.62*	i	i	i	64.5*	83.8*
O=C(O)CCCCCN1C(=O)C2CCCCC2C1=O (stereo unspecified)	i	i	i	i	i	.	.
Cc1ccnc(Nc2nc(-c3ccc(F)cc3)cs2)c1	i	-8.75*	i	i	i	91.5*	74.3*
Cc1ccc(-c2nc(CS(=O)CC(=O)NCCCc3ccccc3)c(C)o2)cc1 (stereo unspecified)	i	i	i	i	i	.	.
CC(=O)Nc1c2c3c(cccc3n(C)c1=O)C(=O)c1ccccc1-2	i	-8.62*	i	i	i	53.0*	0.0
CC(C)Sc1nc2[nH]ncc2c(=O)[nH]1	i	i	i	i	i	.	.
O=C(Oc1ccc(OC(=O)N2CCCCC2)cc1)c1ccccc1	i	-10.5*	i	i	i	61.5*	83.8*
CCCc1nnc(NC(=O)CCC(=O)N2CCCCC2CC)s1 (stereo unspecified)	i	-7.85*	i	i	i	0.0	0.0
SMILES	MrgX1 antag	RGS4 pot	RGS4 inh	MrgX1 allo act	MrgX1 ag	RGS4 act valid	M3R Ca counter
Cn1c(N2CCN(C(c3ccccc3)c3ccccc3)CC2)nc2c1c(=O)[nH]c(=O)n2C	i	i	i	i	i	.	.
Cc1cccc2nc(COc3ccc(Cl)c4cccnc34)cn12	i	-10.1*	i	i	i	0.0	83.8*
COC(=O)c1ccccc1NC(=O)c1ccc(COc2cc(C)cc(C)c2)o1	i	-8.11*	i	i	i	46.0*	0.0
CCOC(=O)CC(N)c1cccc([N+](=O)[O-])c1 (stereo unspecified)	i	i	i	i	i	.	.
Cc1noc(NS(=O)(=O)c2ccc(N/C=C/C(=O)c3ccc4c(c3)OCO4)cc2)c1C	i	i	i	i	i	.	.
O=C(c1ccc(CS(=O)Cc2ccc(Cl)cc2)o1)N1CCN(c2ccccc2F)CC1 (stereo unspecified)	i	i	i	i	i	.	.
Cc1cc(C)cc(C(=O)NC(=S)Nc2cccnc2)c1	i	i	i	i	i	.	.
CN(CC1CCCN(CCc2cccc(C(F)(F)F)c2)C1)C(=O)c1cc2ccccc2o1 (stereo unspecified)	.	-11.7*	i	.	.	92.0*	74.3*
CN1CCN(C(CNC(=O)C(=O)Nc2ccc3c(c2)OCO3)c2ccc(F)cc2)CC1 (stereo unspecified)	i	i	i	i	i	.	.
CCOC(=O)C1=NNC(C(=O)c2ccc(Cl)cc2)C1c1ccccc1 (stereo unspecified)	i	i	i	i	i	.	.
CN(CCN(C)C(C)(C)C)C(=O)C(c1ccccc1)c1ccccc1	i	-12.1*	i	i	i	93.5*	75.3*
CCCCn1c(=O)[nH]c(=O)c2c1nc(CN1C(=O)c3ccccc3S1(=O)=O)n2CCC	i	i	i	i	i	.	.
CCCCn1c(N)c(N(CCOC)C(=O)COC(=O)CCOc2ccccc2)c(=O)[nH]c1=O	i	i	i	i	i	.	.
N#Cc1cc2c(nc1SCc1ccccc1)CCCCC2	i	-9.82*	i	i	i	81.5*	83.8*
Cc1ccc(C(=O)c2cnc3ccccc3c2-c2ccccc2)cc1	i	-8.33*	i	i	i	77.5*	57.8*
